In ChEMBL document CHEMBL1141541, “The discovery of (R)-2-(sec-butylamino)-N-(2-methyl-5-(methylcarbamoyl)phenyl) thiazole-5-carboxamide (BMS-640994)-A potent and efficacious p38alpha MAP kinase inhibitor” (Bioorg Med Chem Lett, 2008):
Values after ≈ are worked out from the molar mass of the structure shown. Active and inactive are the calls of the source. The calls are words filed in the database; no cut-off is given here.

Tests used:
[1] = target: Mitogen-activated protein kinase 14 (Homo sapiens, UniProt Q16539)
[2] = target: Tyrosine-protein kinase Lck (Homo sapiens, UniProt P06239); test: Inhibition of Lck
PBMC [3] = test: Inhibition of LPS-induced TNFalpha biosynthesis in human PBMC; type: functional, cell-based
In short: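 PBMCs isolated from human whole blood by Ficoll–Hypaque density gradient centrifugation, resuspended at 5 · 10⁶/mL in RPMI with 10% fetal bovine serum. Cells preincubated with compound (0.2% DMSO) 5 min at RT, then LPS added (200 ng/mL stock), 6 h at 37 °C. Medium TNFα measured by ELISA; IC₅₀ from linear regression. Duplicate typical.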

Mus musculus [4] = test: Inhibition of LPS-induced TNFalpha production in mouse at 5 mg/kg, po administered 4 hrs before LPS challenge relative to control; type: functional
In short: (§1)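 Mice given 5 mg/kg orally, then LPS challenge after a 4 h or 24 h pre-dosing interval. Circulating TNFα reduction reported as percent versus vehicle, mean ± SD, n = 8 animals; Student's t-test.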

Serum = test: Drug level in LPS challenged mouse serum at 5 mg/kg, po; type: ADME, organism-based; parameters: dose 5 mg/kg, route oral; details: in vivo, read-out: Drug uptake
In short: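 Serum drug concentration in mice measured in the LPS challenge study after 5 mg/kg oral dosing, 4 h or 24 h pre-dosing interval.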

Cytochrome P450 3A4 = Cytochrome P450 3A4 (Homo sapiens, UniProt P08684); test: Inhibition of CYP3A4; type: ADME
[5] = Drug level in rat serum at 1 mg/kg after 18 hrs; type: ADME, organism-based; parameters: dose 1 mg/kg; details: read-out: Drug uptake
In short: (§2)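 Terminal serum concentrations in adjuvant-arthritis rats taken 18 h after the final once-daily oral dose.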

Rattus norvegicus [6] = test: Inhibition of disease progression in rat adjuvant-induced arthritis model assessed as paw swelling at 1 mg/kg, po qd; type: functional, organism-based; parameters: dose 1 mg/kg
In short: (§3)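 Rat adjuvant-induced arthritis, compound given orally once daily; disease progression read as paw swelling over study days 10–21 versus vehicle; Student's t-test.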

[7] = Oral bioavailability in rat at 10 mg/kg; type: ADME, organism-based; details: in vivo
In short: (§4)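 Rat pharmacokinetics: iv dose 1 mg/kg and po dose 10 mg/kg, vehicle PEG300, n = 3 animals.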

Rattus norvegicus [8] = test: Inhibition of disease progression in rat adjuvant-induced arthritis model assessed as paw swelling at 0.3 mg/kg, po qd; type: functional
In short: as §3

Cytochrome P450 2C9 = Cytochrome P450 2C9 (Homo sapiens, UniProt P11712); test: Inhibition of CYP2C9; type: ADME
Liver microsomes [9] = test: Metabolic stability in rat liver microsomes; type: ADME, Microsome
Cytochrome P450 2C19 = Cytochrome P450 2C19 (Homo sapiens, UniProt P33261); test: Inhibition of CYP2C19; type: ADME
Cytochrome P450 2D6 = Cytochrome P450 2D6 (Homo sapiens, UniProt P10635); test: Inhibition of CYP2D6; type: ADME
[10] = Volume of distribution at steady state in rat at 1 mg/kg, iv; type: ADME, organism-based; parameters: dose 1 mg/kg, route intravenous; details: in vivo, read-out: Vdss
In short: as §4

[11] = Permeability across human Caco-2 cells; type: ADME, cell-based; details: read-out: permeability
[12] = AUC (0 to 24hrs) in rat at 10 mg/kg, po; type: ADME, organism-based; parameters: time < 24 hr, dose 10 mg/kg, route oral; details: plasma
Liver microsomes [13] = test: Metabolic stability in human liver microsomes; type: ADME, Microsome
[14] = Protein binding in human; type: ADME, organism-based; details: in vivo, read-out: PB (converted)
[15] = Drug level in rat serum at 3 mg/kg after 18 hrs; type: ADME, organism-based; parameters: dose 3 mg/kg; details: read-out: Drug uptake
In short: as §2

[16] = Aqueous solubility at pH 6.5; type: physicochemical; details: buffer
Liver = test: Metabolic stability in mouse liver microsomes; type: ADME, Microsome
hERG (KCNH2) = hERG (KCNH2) (Homo sapiens, UniProt Q12809); test: Inhibition of human ERG at 30 uM by patch clamp assay
[17] = Cmax in rat at 10 mg/kg, po; type: ADME, organism-based; parameters: dose 10 mg/kg, route oral; details: in vivo
In short: as §4

PBMC [18] = test: Inhibition of LPS-induced IL1-beta production in human PBMC; type: functional, cell-based
Blood [19] = test: Inhibition of LPS-induced TNFalpha production in human whole blood; type: functional, tissue-based
[20] = Drug level in rat at 10 mg/kg, po after 24 hrs; type: ADME, organism-based; parameters: dose 10 mg/kg, route oral; details: in vivo, read-out: Drug uptake
In short: as §4

[21] = Clearance in rat at 1 mg/kg, iv; type: ADME, organism-based; parameters: dose 1 mg/kg, route intravenous; details: in vivo
In short: as §4

Mus musculus [22] = test: Inhibition of LPS-induced TNFalpha production in mouse at 5 mg/kg, po administered 24 hrs before LPS challenge relative to control
[23] = Half life in rat at 1 mg/kg, iv; type: ADME, organism-based; parameters: dose 1 mg/kg, route intravenous; details: in vivo
In short: as §4

Rattus norvegicus [24] = test: Inhibition of disease progression in rat adjuvant-induced arthritis model assessed as paw swelling at 3 mg/kg, po qd; type: functional, organism-based; parameters: dose 3 mg/kg
In short: as §3

Blood [25] = test: Inhibition of LPS-induced IL1-beta production in human whole blood; type: functional, tissue-based
Rattus norvegicus [26] = organism: Rattus norvegicus; test: Inhibition of LPS-induced TNFalpha production in Lewis rat by ELISA; type: functional
In short: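 Rats dosed orally; two hours later LPS (10 µg, E. coli […]) in 1 mL PBS given IP. Dose–response used to derive oral ED₅₀.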

Cytochrome P450 1A2 = target: T1, Cytochrome P450 1A2 (Homo sapiens, UniProt P05177); test: Inhibition of CYP1A2; type: ADME
T1 sequence (P05177 whole entry): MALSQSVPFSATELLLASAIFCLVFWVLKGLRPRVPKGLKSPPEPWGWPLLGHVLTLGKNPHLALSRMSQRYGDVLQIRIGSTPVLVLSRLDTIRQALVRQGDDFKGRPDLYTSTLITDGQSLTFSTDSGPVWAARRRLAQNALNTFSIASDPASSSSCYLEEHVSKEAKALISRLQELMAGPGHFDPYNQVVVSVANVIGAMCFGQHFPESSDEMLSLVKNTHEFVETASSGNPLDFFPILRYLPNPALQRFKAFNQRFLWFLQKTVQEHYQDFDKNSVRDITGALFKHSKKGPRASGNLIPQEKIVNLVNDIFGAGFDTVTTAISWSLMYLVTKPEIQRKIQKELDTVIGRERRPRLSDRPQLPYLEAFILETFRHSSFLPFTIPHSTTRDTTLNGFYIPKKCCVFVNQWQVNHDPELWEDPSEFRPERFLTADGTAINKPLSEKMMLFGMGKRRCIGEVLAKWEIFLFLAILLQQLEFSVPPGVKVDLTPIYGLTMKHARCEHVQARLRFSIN

Mus musculus [27] = test: Inhibition of LPS-induced TNFalpha production in mouse at 5 mg/kg, po administered 24 hrs before LPS challenge relative to control; type: functional, organism-based; parameters: dose 5 mg/kg
In short: as §1

Chain of Tyrosine-protein kinase Lck (P06239 whole entry): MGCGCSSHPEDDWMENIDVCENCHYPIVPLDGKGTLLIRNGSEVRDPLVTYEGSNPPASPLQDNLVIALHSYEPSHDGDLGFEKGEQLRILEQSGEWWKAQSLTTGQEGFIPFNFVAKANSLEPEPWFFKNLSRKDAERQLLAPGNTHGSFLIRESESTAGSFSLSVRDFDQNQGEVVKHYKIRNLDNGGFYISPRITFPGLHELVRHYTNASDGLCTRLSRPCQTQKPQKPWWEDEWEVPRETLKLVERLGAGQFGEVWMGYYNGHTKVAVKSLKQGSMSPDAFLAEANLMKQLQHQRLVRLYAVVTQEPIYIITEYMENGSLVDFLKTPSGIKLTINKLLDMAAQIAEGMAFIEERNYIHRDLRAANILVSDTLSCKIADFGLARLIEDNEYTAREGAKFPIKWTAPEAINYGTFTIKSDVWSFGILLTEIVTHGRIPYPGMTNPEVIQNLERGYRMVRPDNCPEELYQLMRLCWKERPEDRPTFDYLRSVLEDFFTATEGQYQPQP
Chain of Mitogen-activated protein kinase 14 (Q16539 whole entry): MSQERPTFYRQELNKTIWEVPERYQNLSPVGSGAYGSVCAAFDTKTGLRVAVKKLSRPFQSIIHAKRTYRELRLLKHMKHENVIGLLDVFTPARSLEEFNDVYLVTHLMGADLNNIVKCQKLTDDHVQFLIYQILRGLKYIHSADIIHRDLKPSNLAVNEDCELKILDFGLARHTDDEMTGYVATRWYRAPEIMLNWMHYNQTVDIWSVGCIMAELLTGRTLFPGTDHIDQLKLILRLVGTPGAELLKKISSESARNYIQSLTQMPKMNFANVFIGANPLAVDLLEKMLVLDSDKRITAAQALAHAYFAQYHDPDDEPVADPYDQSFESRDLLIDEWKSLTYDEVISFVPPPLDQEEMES
Chain of Cytochrome P450 2D6 (P10635 whole entry): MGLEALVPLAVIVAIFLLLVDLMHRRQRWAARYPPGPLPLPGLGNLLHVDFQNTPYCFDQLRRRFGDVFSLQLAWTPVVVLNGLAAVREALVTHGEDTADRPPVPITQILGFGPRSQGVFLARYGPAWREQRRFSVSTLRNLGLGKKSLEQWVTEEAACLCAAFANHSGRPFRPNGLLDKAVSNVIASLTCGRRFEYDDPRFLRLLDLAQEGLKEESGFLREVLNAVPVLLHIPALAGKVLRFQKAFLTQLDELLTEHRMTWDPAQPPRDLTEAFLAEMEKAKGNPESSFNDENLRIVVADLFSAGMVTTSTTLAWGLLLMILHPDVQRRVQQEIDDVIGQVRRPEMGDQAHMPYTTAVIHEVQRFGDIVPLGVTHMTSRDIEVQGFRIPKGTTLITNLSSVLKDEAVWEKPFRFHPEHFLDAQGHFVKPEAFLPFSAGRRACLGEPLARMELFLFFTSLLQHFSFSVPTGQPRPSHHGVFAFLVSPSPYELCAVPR
Chain of Cytochrome P450 2C9 (P11712 whole entry): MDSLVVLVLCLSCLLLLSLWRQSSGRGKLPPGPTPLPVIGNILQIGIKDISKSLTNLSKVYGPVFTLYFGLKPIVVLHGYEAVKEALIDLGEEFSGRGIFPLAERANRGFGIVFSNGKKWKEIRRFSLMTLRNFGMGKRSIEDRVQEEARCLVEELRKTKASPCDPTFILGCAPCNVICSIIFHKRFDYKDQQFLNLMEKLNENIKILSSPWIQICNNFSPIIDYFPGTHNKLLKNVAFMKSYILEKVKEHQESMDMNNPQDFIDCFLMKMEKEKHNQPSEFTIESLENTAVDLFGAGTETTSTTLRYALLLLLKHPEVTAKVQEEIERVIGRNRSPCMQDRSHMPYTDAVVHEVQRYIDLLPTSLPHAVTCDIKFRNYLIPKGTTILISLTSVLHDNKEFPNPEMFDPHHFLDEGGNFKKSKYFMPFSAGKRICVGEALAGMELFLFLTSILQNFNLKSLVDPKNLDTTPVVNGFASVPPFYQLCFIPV
Chain of Cytochrome P450 3A4 (P08684 whole entry): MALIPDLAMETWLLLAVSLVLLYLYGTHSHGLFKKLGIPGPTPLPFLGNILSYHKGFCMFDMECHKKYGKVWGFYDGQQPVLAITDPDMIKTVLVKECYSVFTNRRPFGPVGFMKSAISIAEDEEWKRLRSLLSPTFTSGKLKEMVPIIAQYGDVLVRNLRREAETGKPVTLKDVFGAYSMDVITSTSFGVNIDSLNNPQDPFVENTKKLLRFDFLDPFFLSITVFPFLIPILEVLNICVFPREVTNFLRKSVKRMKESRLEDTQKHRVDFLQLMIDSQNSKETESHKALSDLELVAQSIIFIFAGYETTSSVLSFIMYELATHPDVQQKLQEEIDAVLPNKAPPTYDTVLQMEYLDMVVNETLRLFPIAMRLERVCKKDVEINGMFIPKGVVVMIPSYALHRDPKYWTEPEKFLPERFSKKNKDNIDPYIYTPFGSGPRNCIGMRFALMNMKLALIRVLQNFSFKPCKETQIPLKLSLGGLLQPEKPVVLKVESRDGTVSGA
Chain of Cytochrome P450 2C19 (P33261 whole entry): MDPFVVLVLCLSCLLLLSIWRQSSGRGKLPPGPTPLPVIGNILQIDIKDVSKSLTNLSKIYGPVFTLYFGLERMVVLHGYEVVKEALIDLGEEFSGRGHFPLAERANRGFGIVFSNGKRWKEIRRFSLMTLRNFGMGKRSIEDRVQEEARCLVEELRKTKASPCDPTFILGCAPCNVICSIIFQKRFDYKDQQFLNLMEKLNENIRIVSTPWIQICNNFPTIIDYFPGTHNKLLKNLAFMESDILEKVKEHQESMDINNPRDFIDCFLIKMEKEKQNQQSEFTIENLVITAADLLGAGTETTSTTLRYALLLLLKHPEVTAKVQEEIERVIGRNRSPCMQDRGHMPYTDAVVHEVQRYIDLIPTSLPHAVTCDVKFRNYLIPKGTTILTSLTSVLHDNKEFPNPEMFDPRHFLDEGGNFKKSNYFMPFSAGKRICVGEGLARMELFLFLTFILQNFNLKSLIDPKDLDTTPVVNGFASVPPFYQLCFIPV
Chain of hERG (KCNH2) (Q12809 whole entry): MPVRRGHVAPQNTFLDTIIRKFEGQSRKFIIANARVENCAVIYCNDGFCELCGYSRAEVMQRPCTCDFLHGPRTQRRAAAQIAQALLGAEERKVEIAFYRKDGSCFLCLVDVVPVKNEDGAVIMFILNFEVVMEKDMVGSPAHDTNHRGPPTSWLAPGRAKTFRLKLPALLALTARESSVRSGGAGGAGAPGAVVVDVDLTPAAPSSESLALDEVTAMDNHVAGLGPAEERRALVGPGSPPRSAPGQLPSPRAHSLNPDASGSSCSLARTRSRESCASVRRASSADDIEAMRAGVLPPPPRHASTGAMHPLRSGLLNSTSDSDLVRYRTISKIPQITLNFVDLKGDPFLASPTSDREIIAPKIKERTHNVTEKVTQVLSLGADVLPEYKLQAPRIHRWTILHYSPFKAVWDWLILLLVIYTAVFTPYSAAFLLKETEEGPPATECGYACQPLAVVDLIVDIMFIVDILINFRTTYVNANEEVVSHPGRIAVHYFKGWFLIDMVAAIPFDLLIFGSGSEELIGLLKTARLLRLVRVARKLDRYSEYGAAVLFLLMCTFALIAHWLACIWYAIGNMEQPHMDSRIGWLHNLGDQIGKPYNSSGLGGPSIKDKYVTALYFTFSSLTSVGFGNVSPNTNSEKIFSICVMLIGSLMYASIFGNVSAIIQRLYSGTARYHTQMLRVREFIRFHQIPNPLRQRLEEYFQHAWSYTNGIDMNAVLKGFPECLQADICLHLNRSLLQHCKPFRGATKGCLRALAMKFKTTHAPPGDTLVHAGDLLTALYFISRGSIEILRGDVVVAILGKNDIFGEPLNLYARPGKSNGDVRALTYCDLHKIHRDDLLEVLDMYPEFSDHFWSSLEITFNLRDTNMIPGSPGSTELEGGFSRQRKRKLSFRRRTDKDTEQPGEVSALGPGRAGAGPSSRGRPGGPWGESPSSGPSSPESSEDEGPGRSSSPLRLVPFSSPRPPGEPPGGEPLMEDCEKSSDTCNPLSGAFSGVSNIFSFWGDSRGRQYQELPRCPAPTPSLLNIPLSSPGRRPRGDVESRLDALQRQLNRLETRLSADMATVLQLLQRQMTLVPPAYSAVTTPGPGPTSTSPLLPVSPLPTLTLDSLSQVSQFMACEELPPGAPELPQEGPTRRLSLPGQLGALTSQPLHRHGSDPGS

SMILES: CCCNc1nc(C)c(C(=O)Nc2cc(C(=O)NCC)ccc2C)s1
- IC50 [1]: 130 nM

SMILES: CNC(=O)c1ccc(C)c(N2Cc3nc(NC(C)C)sc3C2=O)c1
- IC50 [1]: 110 nM

SMILES: Cc1ccc(C(N)=O)cc1NC(=O)c1cnc(NC(C)C)s1
- IC50 [1]: 3.2 nM
- IC50 [2]: > 50000 nM
- IC50 (PBMC [3]): 35 nM

SMILES: CCCNc1ncc(C(=O)Nc2cc(C(=O)NC)ccc2C)s1
- IC50 [1]: 4.5 nM
- IC50 [2]: 4800 nM
- IC50 (PBMC [3]): 42 nM

SMILES: CCNC(=O)c1ccc(C)c(N2Cc3nc(NC(C)C)sc3C2=O)c1
- IC50 [1]: 34 nM
- IC50 (PBMC [3]): > 250 nM

SMILES: Cc1cccc(Cl)c1NC(=O)c1cnc(NC2CCC2)s1
- IC50 [1]: 36 nM
- IC50 [2]: 3310 nM

SMILES: CNC(=O)c1ccc(C)c(N2Cc3nc(NC4CCCC4)sc3C2=O)c1
- IC50 [1]: 110 nM

SMILES: CCNC(=O)c1ccc(C)c(NC(=O)c2cnc(NC(C)C)s2)c1
- inhibition in vivo at 5 mg/kg (Mus musculus [4]): 68%
- IC50 [1]: 3.4 nM
- IC50 [2]: > 50000 nM
- IC50 (PBMC [3]): 11 nM
- concentration (Serum): 330 nM

SMILES: CNC(=O)c1ccc(C)c(NC(=O)c2cnc(NCCOC)s2)c1
- IC50 [1]: 22 nM
- IC50 (PBMC [3]): > 250 nM

SMILES: Cc1ccc(C(=O)Nc2ccon2)cc1NC(=O)c1cnc(NC(C)C)s1
- IC50 (PBMC [3]): 1 nM

SMILES: Cc1cccc(Cl)c1NC(=O)c1cnc(Nc2ccccc2)s1
- IC50 [1]: 62 nM

SMILES: CC[C@@H](C)Nc1ncc(C(=O)Nc2cc(C(=O)NC)ccc2C)s1
- Activity (Cytochrome P450 3A4): > 40 µM
- concentration at 18 h [5]: 8.1 nM
- Activity (Rattus norvegicus [6]): Active
- bioavailability [7]: 75%
- inhibition in vivo at 0.3 mg/kg (Rattus norvegicus [8]): 46%
- Activity (Cytochrome P450 2C9): > 40 µM
- Stability (Liver microsomes [9]): 0 nmol/min/mg
- Activity (Cytochrome P450 2C19): > 40 µM
- Activity (Cytochrome P450 2D6): > 40 µM
- Vd [10]: 1.8 L/kg
- Papp [11]: 8.3 ×10⁻⁶ cm/s
- AUC(0-t) at 24 h [12]: 25 µM·h
- Stability (Liver microsomes [13]): 0 nmol/min/mg
- fraction unbound [14]: 0.18
- concentration at 18 h [15]: 16 nM
- IC50 [2]: 22000 nM
- solubility [16]: 22 µg/mL (≈ 63.5 µM)
- IC50 (PBMC [3]): 2.9 nM
- Stability (Liver): 0 nmol/min/mg
- inhibition at 30 µM (hERG (KCNH2)): 7%
- Cmax [17]: 8700 nM
- IC50 (PBMC [18]): 99 nM
- IC50 (Blood [19]): 54 nM
- concentration at 24 h [20]: 7.6 nM
- clearance [21]: 14.1 mL/min/kg
- inhibition in vivo at 5 mg/kg (Mus musculus [22]): 46%
- half-life [23]: 1.8 h
- Activity (Rattus norvegicus [24]): Active
- IC50 (Blood [25]): 600 nM
- ED50 (Rattus norvegicus [26]): 2 mg/kg
- Activity (Cytochrome P450 1A2): > 40 µM

SMILES: Cc1cccc(Cl)c1NC(=O)c1cnc(NC(C)C)s1
- IC50 [1]: 13 nM
- IC50 (PBMC [3]): 160 nM

SMILES: Cc1ccc(C(=O)Nc2ccnn2C)cc1NC(=O)c1cnc(NC(C)C)s1
- IC50 [1]: 5.4 nM
- IC50 [2]: 5800 nM
- IC50 (PBMC [3]): 6.4 nM

SMILES: CCCNc1ncc(C(=O)Nc2cc(C(=O)NCC)ccc2C)s1
- IC50 [1]: 2 nM
- IC50 [2]: 1900 nM
- IC50 (PBMC [3]): 2.7 nM
- Activity (Mus musculus [27]): inactive

SMILES: CCCNc1ncc(C(=O)Nc2c(C)cccc2Cl)s1
- IC50 [1]: 28 nM
- IC50 (PBMC [3]): > 2000 nM

SMILES: CCNc1ncc(C(=O)Nc2c(C)cccc2Cl)s1
- IC50 [1]: 140 nM

SMILES: CCCNc1nc2c(s1)C(=O)N(c1cc(C(=O)NCC)ccc1C)C2
- IC50 [1]: 160 nM

SMILES: CCCNc1ncc(C(=O)Nc2cc(C(N)=O)ccc2C)s1
- IC50 [1]: 4.1 nM
- IC50 (PBMC [3]): 23 nM

SMILES: CCCNc1nc2c(s1)C(=O)N(c1cc(C(=O)NC)ccc1C)C2
- IC50 [1]: 270 nM

SMILES: CC[C@H](C)Nc1ncc(C(=O)Nc2cc(C(=O)NC)ccc2C)s1
- inhibition in vivo at 5 mg/kg (Mus musculus [4]): 69%
- IC50 [2]: > 50000 nM
- IC50 (PBMC [3]): 4.1 nM
- concentration (Serum): 250 nM

SMILES: CCNC(=O)c1ccc(C)c(NC(=O)c2sc(NCC)nc2C)c1
- IC50 [1]: 330 nM

SMILES: Cc1cccc(Cl)c1NC(=O)c1cnc(NC2CC2)s1
- IC50 [1]: 39 nM
- IC50 [2]: 140 nM
- IC50 (PBMC [3]): 1500 nM

SMILES: CNC(=O)c1ccc(C)c(NC(=O)c2cnc(NC(C)C)s2)c1
- inhibition in vivo at 5 mg/kg (Mus musculus [4]): 62%
- IC50 [1]: 3.5 nM
- IC50 [2]: > 50000 nM
- IC50 (PBMC [3]): 8.7 nM
- Activity (Mus musculus [27]): inactive
- concentration (Serum): 400 nM

SMILES: Cc1ccc(C(=O)Nc2ccn[nH]2)cc1NC(=O)c1cnc(NC(C)C)s1
- IC50 [1]: 4.2 nM
- IC50 (PBMC [3]): 7.9 nM
